Measured values published in ChEMBL document CHEMBL3994599, “Pallidopenillines: Polyketides from the Alga-Derived Fungus Penicillium thomii Maire KMM 4675” (J Nat Prod, 2016).
The source made the active and inactive calls. The calls are words filed in the database; no cut-off is given here.

What was measured:
MEL28 = assay: Cytotoxicity against human MEL28 cells assessed as reduction in cell viability up to 100 uM after 24 to 72 hrs by MTT assay; format: functional, cell-based
HCT-116 = assay: Cytotoxicity against human HCT116 cells assessed as reduction in cell viability up to 100 uM after 24 to 72 hrs by MTT assay; format: functional, cell-based
RAW264.7 = assay: Inhibition of ROS generation in mouse RAW264.7 cells at 10 uM after 24 hrs by H2DCF-DA staining based fluorescence assay relative to control; format: functional; conditions: RAW264.7, 24 h
Outline: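 RAW 264.7 murine macrophages were stimulated with lipopolysaccharide (LPS), and compounds were tested at 10 μM. ROS levels were expressed as percent change relative to control cells treated with LPS alone. Significance was reported as p values.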

CWR22R [1] = assay: Cytotoxicity against human 22Rv1 cells assessed as reduction in cell viability up to 72 hrs by MTT assay; format: functional, cell-based; conditions: 22Rv1, 72 h
CWR22R [2] = assay: Cytotoxicity against human 22Rv1 cells assessed as inhibition of colony formation at 1 uM relative to control; format: functional
Outline: (§1)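 Soft agar method: 22Rv1 human prostate cancer cells were grown in soft agar with compound. Colony formation and growth were compared with untreated control.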

CWR22R [3] = assay: Cytotoxicity against human 22Rv1 cells assessed as inhibition of colony formation at 2 uM relative to control; format: functional; outline: as §1

Compound | Activity (MEL28) | Activity (HCT-116) | inhibition at 10 µM (RAW264.7) | IC50 (CWR22R [1]) | inhibition at 1 µM (CWR22R [2]) | inhibition at 2 µM (CWR22R [3])
C[C@H]1CC[C@H]2[C@@H](C=C[C@@](C)(O)[C@@H]2C(=O)CCO)[C@@H]1O | inactive | inactive | – | – | – | –
CC(=O)OCCC(=O)[C@@H]1[C@H]2CC[C@H](CO)C[C@@H]2C=C[C@@]1(C)O | inactive | inactive | 27% | – | – | –
CC(=O)OCCC(=O)[C@H]1C(C)=C[C@@H](O)[C@H]2[C@H](O)[C@@H](C)CC[C@H]12 | – | – | 36% | 9.8 µM | 40% | –
CC(=O)OCCC(=O)[C@@H]1[C@H]2CC[C@H](C)[C@@H](O)[C@@H]2C=C[C@@]1(C)O | inactive | inactive | – | – | – | 40%
CC(=O)OCCC(=O)[C@@H]1[C@H]2CC[C@H](C)[C@@H](O)[C@@H]2[C@H](Cl)[C@@H](O)[C@@]1(C)O | – | – | 37% | – | – | –
CC(=O)OCCC(=O)[C@@H]1[C@H]2CC[C@H](COC(C)=O)C[C@@H]2C=C[C@@]1(C)O | inactive | inactive | – | – | – | –
CC(=O)OC[C@H]1CC[C@@H]2[C@@H](C(=O)CCO)[C@](C)(O)C=C[C@H]2C1 | inactive | inactive | – | – | – | –
